Results taken from ChEMBL document CHEMBL1146871, “Hydrazides of clozapine: a new class of D1 dopamine receptor subtype selective antagonists” (Bioorg Med Chem Lett, 2006).

Columns and labels:
D(1A) dopamine receptor [1] = molecular target: T1, D(1A) dopamine receptor (Homo sapiens, UniProt P21728); assay: Displacement of [3H]SCH 23390 from human dopamine D1 receptor expressed in CHO cells; type: cell-based
D(2) dopamine receptor [2] = molecular target: T2, D(2) dopamine receptor (Homo sapiens, UniProt P14416); assay: Displacement of [3H]methylspiperone from human dopamine D2 receptor expressed in CHO cells; type: cell-based
D(4) dopamine receptor = molecular target: T3, D(4) dopamine receptor (Homo sapiens, UniProt P21917); assay: Binding affinity at dopamine D4 receptor
T3 sequence (P21917 whole entry): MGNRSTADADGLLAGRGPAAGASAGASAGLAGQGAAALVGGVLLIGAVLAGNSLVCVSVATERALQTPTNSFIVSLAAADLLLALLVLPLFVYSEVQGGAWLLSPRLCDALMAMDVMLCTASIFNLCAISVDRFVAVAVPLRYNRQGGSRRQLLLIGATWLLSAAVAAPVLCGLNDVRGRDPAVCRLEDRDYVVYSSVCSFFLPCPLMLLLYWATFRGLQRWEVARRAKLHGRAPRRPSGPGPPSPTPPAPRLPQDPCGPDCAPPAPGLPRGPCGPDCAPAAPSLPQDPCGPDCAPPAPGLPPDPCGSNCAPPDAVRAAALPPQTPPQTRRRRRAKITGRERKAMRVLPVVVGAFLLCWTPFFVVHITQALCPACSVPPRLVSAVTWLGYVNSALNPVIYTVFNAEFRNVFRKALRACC

D(2) dopamine receptor [3] = molecular target: T2, D(2) dopamine receptor; assay: Binding affinity at dopamine D2 receptor
In short: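 Membranes from cells stably expressing D2 receptor (4-7 pmol/mg protein; Ltk- cells in one passage, CHO in another), made by hypotonic lysis and 48,000g spin and stored at -80 °C. Incubated with 0.5 nM [3H]methylspiperone for 1 h at room temperature. Nonspecific binding set by 10 µM (-)-sulpiride. Rapid filtration, then scintillation counting. One-site competition fit; Ki is the mean of separate determinations.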

[4] = molecular target: 5-hydroxytryptamine receptor 2A (Homo sapiens, UniProt P28223); assay: Binding affinity at 5HT2A receptor
[5] = molecular target: T4, Alpha-2A adrenergic receptor (Homo sapiens, UniProt P08913); assay: Binding affinity at adrenergic alpha2A receptor
T4 sequence (P08913 whole entry): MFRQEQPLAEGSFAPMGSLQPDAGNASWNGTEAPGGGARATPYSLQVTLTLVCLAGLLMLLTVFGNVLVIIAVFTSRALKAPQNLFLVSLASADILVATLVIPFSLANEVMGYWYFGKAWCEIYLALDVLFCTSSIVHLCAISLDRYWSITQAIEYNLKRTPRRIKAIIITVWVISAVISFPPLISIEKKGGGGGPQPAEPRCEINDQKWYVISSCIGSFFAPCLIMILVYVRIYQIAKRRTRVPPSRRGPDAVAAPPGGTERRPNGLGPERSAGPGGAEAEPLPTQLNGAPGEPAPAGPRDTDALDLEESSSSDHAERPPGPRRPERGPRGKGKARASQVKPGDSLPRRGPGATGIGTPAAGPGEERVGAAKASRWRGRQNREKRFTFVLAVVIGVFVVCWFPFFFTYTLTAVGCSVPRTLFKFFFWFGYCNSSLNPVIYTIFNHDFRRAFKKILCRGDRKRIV

D(1A) dopamine receptor [6] = molecular target: T1, D(1A) dopamine receptor; assay: Activity at dopamine D1 receptor by cAMP assay; type: functional; details: for Activity: filed as antagonist
D(1B) dopamine receptor = D(1B) dopamine receptor (Homo sapiens, UniProt P21918); assay: Binding affinity at dopamine D5 receptor
[7] = AUC in Sprague-Dawley rat plasma at 10 mg/kg, po; type: ADME, organism-based; design: dose 10 mg/kg, route oral
In short: (§1)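 Single oral dose of 10 mg/kg to two male Sprague-Dawley rats. Blood drawn at several time points. Plasma levels of individual animals, generally within ±25% of the mean, were used to calculate PK parameters.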

[8] = Cmax in Sprague-Dawley rat plasma at 10 mg/kg, po; type: ADME, organism-based; design: dose 10 mg/kg, route oral; in short: as §1
[9] = Tmax in Sprague-Dawley rat plasma at 10 mg/kg, po; type: ADME, organism-based; design: dose 10 mg/kg, route oral; in short: as §1

Sequence of 5-hydroxytryptamine receptor 2A (P28223 whole entry): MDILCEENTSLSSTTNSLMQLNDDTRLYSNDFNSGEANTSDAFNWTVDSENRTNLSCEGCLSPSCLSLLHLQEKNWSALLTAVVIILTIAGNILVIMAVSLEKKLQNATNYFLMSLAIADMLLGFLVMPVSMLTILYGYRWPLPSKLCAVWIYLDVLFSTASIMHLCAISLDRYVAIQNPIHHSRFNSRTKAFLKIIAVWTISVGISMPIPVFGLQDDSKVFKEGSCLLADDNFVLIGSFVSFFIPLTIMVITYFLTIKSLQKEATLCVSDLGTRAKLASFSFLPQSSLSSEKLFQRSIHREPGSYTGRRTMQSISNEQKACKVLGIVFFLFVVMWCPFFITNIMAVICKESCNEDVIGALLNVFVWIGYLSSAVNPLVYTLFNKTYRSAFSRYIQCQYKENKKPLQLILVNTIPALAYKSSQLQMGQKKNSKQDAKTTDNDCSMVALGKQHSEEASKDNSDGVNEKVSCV
T2 sequence (P14416 whole entry): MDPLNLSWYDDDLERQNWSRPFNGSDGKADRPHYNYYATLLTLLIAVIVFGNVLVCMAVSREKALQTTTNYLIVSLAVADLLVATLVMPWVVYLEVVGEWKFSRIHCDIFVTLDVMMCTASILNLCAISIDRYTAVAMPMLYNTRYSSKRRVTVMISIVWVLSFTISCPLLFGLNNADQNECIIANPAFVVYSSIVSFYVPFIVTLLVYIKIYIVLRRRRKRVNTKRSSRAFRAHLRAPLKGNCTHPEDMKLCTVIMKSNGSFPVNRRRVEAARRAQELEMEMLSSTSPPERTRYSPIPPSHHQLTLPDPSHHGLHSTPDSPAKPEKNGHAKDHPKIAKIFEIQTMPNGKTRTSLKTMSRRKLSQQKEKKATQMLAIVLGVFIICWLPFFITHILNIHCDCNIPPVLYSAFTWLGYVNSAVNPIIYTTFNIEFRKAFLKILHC
T1 sequence (P21728 whole entry): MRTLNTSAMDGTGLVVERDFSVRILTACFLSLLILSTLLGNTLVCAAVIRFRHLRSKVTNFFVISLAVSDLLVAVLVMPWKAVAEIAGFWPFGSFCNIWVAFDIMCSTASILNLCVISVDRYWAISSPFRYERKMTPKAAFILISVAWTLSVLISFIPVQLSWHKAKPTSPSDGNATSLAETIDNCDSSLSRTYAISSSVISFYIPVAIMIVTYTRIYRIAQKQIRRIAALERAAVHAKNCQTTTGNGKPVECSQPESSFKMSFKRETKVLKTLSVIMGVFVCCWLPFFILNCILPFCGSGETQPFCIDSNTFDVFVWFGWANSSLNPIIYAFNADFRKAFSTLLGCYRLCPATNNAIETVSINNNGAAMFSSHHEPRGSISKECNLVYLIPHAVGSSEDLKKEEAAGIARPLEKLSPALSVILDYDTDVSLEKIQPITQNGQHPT
Sequence of D(1B) dopamine receptor (P21918 whole entry): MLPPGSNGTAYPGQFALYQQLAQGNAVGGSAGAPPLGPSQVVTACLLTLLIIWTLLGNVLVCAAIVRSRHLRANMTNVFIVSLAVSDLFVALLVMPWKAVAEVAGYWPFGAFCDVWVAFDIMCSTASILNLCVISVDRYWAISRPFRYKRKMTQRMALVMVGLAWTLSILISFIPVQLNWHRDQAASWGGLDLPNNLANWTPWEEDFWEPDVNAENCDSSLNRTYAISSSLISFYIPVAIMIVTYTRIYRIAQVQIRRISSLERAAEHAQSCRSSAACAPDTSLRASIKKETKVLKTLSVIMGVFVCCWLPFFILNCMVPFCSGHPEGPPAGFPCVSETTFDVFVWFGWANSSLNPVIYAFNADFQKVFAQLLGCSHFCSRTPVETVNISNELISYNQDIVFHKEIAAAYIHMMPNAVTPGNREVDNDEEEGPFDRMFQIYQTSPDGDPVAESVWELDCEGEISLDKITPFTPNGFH

Row | Compound | Ki (D(1A) dopamine receptor [1]) [nM] | Ki (D(2) dopamine receptor [2]) [nM] | further results
1 | CN1CCN(C2=Nc3cc(Cl)ccc3N(NC(=O)C3CCCCC3)c3ccccc32)CC1 | 42 | 1780 | –
2 | CN1CCN(C2=Nc3cc(Cl)ccc3N(NC(=O)c3ccccc3Oc3ccccc3)c3ccccc32)CC1 | 51 | 431 | –
3 | CN1CCN(C2=Nc3cc(Cl)ccc3N(NC(=O)C(C)(C)C)c3ccccc32)CC1 | 98 | – | –
4 | CN1CCN(C2=Nc3cc(Cl)ccc3N(NC(=O)c3ccccc3-n3ccnc3)c3ccccc32)CC1 | 88 | 3000 | –
5 | CN1CCN(C2=Nc3cc(Cl)ccc3N(N)c3ccccc32)CC1 | 280 | 647 | –
6 | CN1CCN(C2=Nc3cc(Cl)ccc3N(NC(=O)c3cccc(F)c3)c3ccccc32)CC1 | 47 | 921 | –
7 | CN1CCN(C2=Nc3cc(Cl)ccc3N(NC(=O)c3ccc(C(F)(F)F)cc3)c3ccccc32)CC1 | 68 | – | –
8 | CN1CCN(C2=Nc3cc(Cl)ccc3N(NC(=O)/C=C/c3ccccc3)c3ccccc32)CC1 | 103 | 1600 | –
9 | CN1CCN(C2=Nc3cc(Cl)ccc3N(NC(=O)c3ccccc3NC3CCCCC3)c3ccccc32)CC1 | 62 | 3820 | –
10 | CN1CCN(C2=Nc3cc(Cl)ccc3N(NC(=O)c3cnn(-c4ccccc4)c3C(F)(F)F)c3ccccc32)CC1 | 30 | 2080 | –
11 | COc1ccc(C(=O)NN2c3ccc(Cl)cc3N=C(N3CCN(C)CC3)c3ccccc32)cc1 | 47 | 3000 | –
12 | CCOc1c(C(=O)NN2c3ccc(Cl)cc3N=C(N3CCN(C)CC3)c3ccccc32)sc2ccccc12 | 28 | 196 | –
13 | CCCC(=O)NN1c2ccc(Cl)cc2N=C(N2CCN(C)CC2)c2ccccc21 | 154 | 400 | –
14 | CN1CCN(C2=Nc3cc(Cl)ccc3N(NC(=O)c3ccc(Cl)cc3)c3ccccc32)CC1 | 35 | 9250 | –
15 | CN1CCN(C2=Nc3cc(Cl)ccc3N(NC(=O)C(F)(F)F)c3ccccc32)CC1 | 86 | 1900 | –
16 | CCOc1ccc2ccccc2c1C(=O)NN1c2ccc(Cl)cc2N=C(N2CCN(C)CC2)c2ccccc21 | 65 | 274 | –
17 | CN1CCN(C2=Nc3cc(Cl)ccc3N(NC(=O)c3sccc3-c3ccccc3)c3ccccc32)CC1 | 39 | 78 | –
18 | CC(=O)NN1c2ccc(Cl)cc2N=C(N2CCN(C)CC2)c2ccccc21 | 494 | – | –
19 | CN1CCN(C2=Nc3cc(Cl)ccc3N(NC(=O)C3CCC3)c3ccccc32)CC1 | 150 | – | –
20 | CN1CCN(C2=Nc3cc(Cl)ccc3N(NC(=O)c3ccccc3N3CCN(C)CC3)c3ccccc32)CC1 | 237 | 3770 | –
21 | CN1CCN(C2=Nc3cc(Cl)ccc3N(NC(=O)CCc3ccccc3)c3ccccc32)CC1 | 79 | 621 | –
22 | CN1CCN(C2=Nc3cc(Cl)ccc3N(NC(=O)CCC3CCCC3)c3ccccc32)CC1 | 111 | 1950 | –
23 | CN1CCN(C2=Nc3cc(Cl)ccc3N(NC(=O)c3ccccc3)c3ccccc32)CC1 | 157 | 1150 | –
24 | CN1CCN(C2=Nc3cc(Cl)ccc3N(NC(=O)c3cnc4ccccc4c3)c3ccccc32)CC1 | 28 | – | –
25 | COc1ccc(CCC(=O)NN2c3ccc(Cl)cc3N=C(N3CCN(C)CC3)c3ccccc32)cc1Cl | 56 | 582 | –

These reach a lower Ki (D(1A) dopamine receptor [1]). Values come first.

Row | Ki (D(1A) dopamine receptor [1]) [nM] | Ki (D(2) dopamine receptor [2]) [nM] | Compound | further results
26 | 25.6 | 1850 | CCCC(CCC)C(=O)NN1c2ccc(Cl)cc2N=C(N2CCN(C)CC2)c2ccccc21 | –
27 | 24 | 608 | CN1CCN(C2=Nc3cc(Cl)ccc3N(NC(=O)c3cc(Cl)cc(Cl)c3)c3ccccc32)CC1 | –
28 | 23 | 484 | CN1CCN(C2=Nc3cc(Cl)ccc3N(NC(=O)c3nccc4ccccc34)c3ccccc32)CC1 | –
29 | 22 | 460 | CN1CCN(C2=Nc3cc(Cl)ccc3N(NC(=O)c3ccon3)c3ccccc32)CC1 | –
30 | 15 | 837 | CN1CCN(C2=Nc3cc(Cl)ccc3N(NC(=O)c3ccco3)c3ccccc32)CC1 | –
31 | 14 | 2390 | CN1CCN(C2=Nc3cc(Cl)ccc3N(NC(=O)c3ccc(Br)cc3)c3ccccc32)CC1 | –
32 | 14 | 1470 | CN1CCN(C2=Nc3cc(Cl)ccc3N(NC(=O)c3cccs3)c3ccccc32)CC1 | –
33 | 13 | 1130 | COc1cccc(C(=O)NN2c3ccc(Cl)cc3N=C(N3CCN(C)CC3)c3ccccc32)c1 | –
34 | 12 | 374 | CN1CCN(C2=Nc3cc(Cl)ccc3N(NC(=O)c3ccccc3F)c3ccccc32)CC1 | –
35 | 12 | 6390 | CN1CCN(C2=Nc3cc(Cl)ccc3N(NC(=O)c3ccc(Cl)c(Cl)c3)c3ccccc32)CC1 | –
36 | 11 | 630 | CN1CCN(C2=Nc3cc(Cl)ccc3N(NC(=O)c3cccnc3Cl)c3ccccc32)CC1 | –
37 | 10 | 931 | CN1CCN(C2=Nc3cc(Cl)ccc3N(NC(=O)c3ccc4ccccc4n3)c3ccccc32)CC1 | –
38 | 10 | 180 | CCOc1csc(C(=O)NN2c3ccc(Cl)cc3N=C(N3CCN(C)CC3)c3ccccc32)c1 | –
39 | 9 | 3000 | CN1CCN(C2=Nc3cc(Cl)ccc3N(NC(=O)c3ccsc3)c3ccccc32)CC1 | –
40 | 7.8 | 215 | CN1CCN(C2=Nc3cc(Cl)ccc3N(NC(=O)c3ccccc3N3CCCCC3)c3ccccc32)CC1 | –
41 | 7.7 | 1520 | Cc1ccc(C(=O)NN2c3ccc(Cl)cc3N=C(N3CCN(C)CC3)c3ccccc32)cc1 | –
42 | 7.4 | 1310 | CN1CCN(C2=Nc3cc(Cl)ccc3N(NC(=O)c3ccc4ccccc4c3)c3ccccc32)CC1 | –
43 | 7 | 92 | CN1CCN(C2=Nc3cc(Cl)ccc3N(NC(=O)c3c(N)cccc3C(F)(F)F)c3ccccc32)CC1 | –
44 | 4 | 181 | CN1CCN(C2=Nc3cc(Cl)ccc3N(NC(=O)c3cccc(Cl)c3)c3ccccc32)CC1 | –
45 | 4 | 390 | CN1CCN(C2=Nc3cc(Cl)ccc3N(NC(=O)c3c(Cl)cc(Cl)cc3Cl)c3ccccc32)CC1 | –
46 | 3.6 | 350 | CN1CCN(C2=Nc3cc(Cl)ccc3N(NC(=O)c3cccc(I)c3)c3ccccc32)CC1 | –
47 | 3.4 | 240 | CN1CCN(C2=Nc3cc(Cl)ccc3N(NC(=O)c3c(Cl)cccc3Cl)c3ccccc32)CC1 | –
48 | 3.2 | 1020 | Cc1cccc(N)c1C(=O)NN1c2ccc(Cl)cc2N=C(N2CCN(C)CC2)c2ccccc21 | Ki (D(4) dopamine receptor): 4850 nM; Ki (D(2) dopamine receptor [3]): 1020 nM; Ki [4]: 2.9 nM; Ki [5]: 456 nM; Kb (D(1A) dopamine receptor [6]): 6.7 nM; Activity (D(1A) dopamine receptor [6]): Antagonist; Ki (D(1B) dopamine receptor): 58 nM
49 | 3 | 517 | Cc1cccc(C(=O)NN2c3ccc(Cl)cc3N=C(N3CCN(C)CC3)c3ccccc32)c1 | –
50 | 3 | 287 | Cc1cccc(C)c1C(=O)NN1c2ccc(Cl)cc2N=C(N2CCN(C)CC2)c2ccccc21 | Ki (D(4) dopamine receptor): 1870 nM; Ki (D(2) dopamine receptor [3]): 287 nM; Ki [4]: 2.2 nM; Ki [5]: 791 nM; Kb (D(1A) dopamine receptor [6]): 2.8 nM; Activity (D(1A) dopamine receptor [6]): Antagonist; Ki (D(1B) dopamine receptor): 31 nM
51 | 2.6 | 496 | CN1CCN(C2=Nc3cc(Cl)ccc3N(NC(=O)c3c(N)cccc3Cl)c3ccccc32)CC1 | Ki (D(4) dopamine receptor): 808 nM; Ki (D(2) dopamine receptor [3]): 496 nM; Ki [4]: 0.9 nM; Ki [5]: 327 nM; Kb (D(1A) dopamine receptor [6]): 1.7 nM; Activity (D(1A) dopamine receptor [6]): Antagonist; Ki (D(1B) dopamine receptor): 53 nM
52 | 2.5 | 383 | CN1CCN(C2=Nc3cc(Cl)ccc3N(NC(=O)c3c(F)cccc3C(F)(F)F)c3ccccc32)CC1 | Ki (D(4) dopamine receptor): 2000 nM; Ki (D(2) dopamine receptor [3]): 383 nM; Ki [4]: 1.2 nM; Ki [5]: 2000 nM; Kb (D(1A) dopamine receptor [6]): 2.3 nM; Activity (D(1A) dopamine receptor [6]): Antagonist; Ki (D(1B) dopamine receptor): 7 nM
53 | 1.6 | 340 | COc1cccc(OC)c1C(=O)NN1c2ccc(Cl)cc2N=C(N2CCN(C)CC2)c2ccccc21 | AUC [7]: 2670 ng·h/mL; Cmax [8]: 802 ng/mL; Tmax [9]: 30 min; Ki (D(4) dopamine receptor): 1810 nM; Ki (D(2) dopamine receptor [3]): 340 nM; Ki [4]: 13.8 nM; Ki [5]: 169 nM; Kb (D(1A) dopamine receptor [6]): 0.7 nM; Activity (D(1A) dopamine receptor [6]): Antagonist; Ki (D(1B) dopamine receptor): 38 nM
